# Assay outcomes (PubChem)
# APJ antag – antagonists of human apelin receptor APJ, primary screen, CHO-K1 cells, beta-arrestin complementation, luminescence. P35414. inhibition, % at 20 µM. 0.32% of 330,000 active;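 active means inhibition above about 40% at 20 µM, limit read from the data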;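 further: cells challenged with 10 nM apelin-13 agonist together with compound; plate controls were apelin-13 plus DMSO wells for no effect and DMSO wells lacking apelin-13 for full effect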
# DAGLB inh – DAGLB lipase inhibitors, primary screen, biochemical, fluorescence, HTS; Diacylglycerol lipase-beta (Homo sapiens), Q8NCG7; HEK293T DAGLB membrane lysate, EnzChek fluorogenic substrate; inhibition, % at 5.17 µM; 0.059% of 340,000 active; AID 504411, 2011; in the data active means inhibition above about 34%;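 further: 0% = enzyme with vehicle and 100% = wells lacking enzyme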
# CCR6 antagonist – CCR6 receptor antagonists, primary screen, cell-based, CHO-K1, luminescence, beta-arrestin, uHTS; C-C chemokine receptor type 6 (Homo sapiens), P51684; inhibition, % at 20 µM; AID 493098, 2011; 0.49% of 340,000 active; CHO-K1 CCR6 PathHunter beta-arrestin, CCL20-stimulated;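 active means compounds whose inhibition of the agonist-driven luminescence signal at 20 µM reaches about 50%, limit read from the data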;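 further: cells stimulated with CCL20 at 14 nM final; plate controls were DMSO with CCL20 for no effect and DMSO without agonist for full effect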
# iPSC survival up – enhancers of single-cell hiPSC survival, primary screen, ATPlite luminescence. 100% = ROCK inhibitor wells, 0% = DMSO. survival enhancement, % at 20 µM. 0.044% of 360,000 active. AID 602274, 2012; in the data active means survival enhancement above about 18%;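 further: cells exposed to compounds for 16 hours before the ATP read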
# CXCR6 block – CXCR6 receptor inhibitors, primary screen, cell-based, beta-arrestin, luminescence, CHO-K1 PathHunter, 1536-well; inhibition, % at 20 µM; 0.36% of 360,000 active; in the data active means inhibition above about 34%, passing the limit was not always enough;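 further: antagonist mode with CXCL16 agonist at 10 nM final; 0% = 10 nM CXCL16 with DMSO and 100% = unstimulated wells without agonist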
# Target sequence (O00574 whole entry, looked up): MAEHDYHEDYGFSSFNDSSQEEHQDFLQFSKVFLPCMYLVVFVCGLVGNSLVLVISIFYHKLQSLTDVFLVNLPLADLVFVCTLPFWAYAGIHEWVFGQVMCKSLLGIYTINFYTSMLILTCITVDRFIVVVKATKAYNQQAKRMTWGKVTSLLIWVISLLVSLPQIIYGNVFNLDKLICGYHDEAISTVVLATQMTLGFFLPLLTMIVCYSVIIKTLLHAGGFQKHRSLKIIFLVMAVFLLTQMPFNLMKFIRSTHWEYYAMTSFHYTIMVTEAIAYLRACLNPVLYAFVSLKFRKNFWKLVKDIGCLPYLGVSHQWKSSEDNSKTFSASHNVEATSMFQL
# APJ ag – agonists of human apelin receptor APJ, primary screen, CHO-K1 cells, PathHunter beta-arrestin, luminescence. P35414. 0% DMSO wells, 100% apelin. 0.11% of 330,000 active. activation, % at 20 µM. AID 2520, 2010;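 active means activation more than six SD over the plate average, tested at 20 µM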;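 further: 0% = DMSO alone and 100% = apelin-13 at 10 nM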
#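 Test system: CHO-K1 APJ beta-arrestin complementation cell line | Compound: Single test compound dose, 20 µM final, 1% DMSO | Incubation: Compound 90 min 25 °C, reagent 1 h | Measured by: beta-gal luminescence | Read-out basis: APJ–arrestin association signal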
# CXCR6 antag conf – CXCR6 receptor antagonists, confirmation, cell-based, single concentration, beta-arrestin, luminescence. shares compounds with CXCR6 block. CHO-K1 CXCR6 PathHunter beta-arrestin. inhibition, % at 20 µM. 65% of 700 active. AID 602409, 2012;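 active means mean inhibition over four retests above 40%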;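 further: receptor stimulated with 10 nM CXCL16 agonist; beta-galactosidase fragment complementation upon beta-arrestin recruitment to receptor; plate controls were CXCL16 plus DMSO for no effect and DMSO without CXCL16 for full effect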
# Starred values were filed as active, the others as inactive; . = no result given. Sampled rows, rich in hits. Any-hit rate of the full collection: about 0.86%.
SMILES,APJ antag,DAGLB inh,CCR6 antagonist,iPSC survival up,CXCR6 block,APJ ag,CXCR6 antag conf
O=C(c1ccco1)N1CCN(Cc2cn[nH]c2-c2ccc(F)cc2F)CC1,11.7,2.0,5.5,1.2,56.7*,3.1,11.5
O=C(CSc1nnc(Cn2c(=O)sc3ccccc32)n1-c1ccccc1)N1CCOCC1,-4.1,-1.7,-3.1,-0.4,-2.0,-0.9,.
C/C(=N\NC(=O)C1COc2ccccc2O1)c1ccccn1 (stereo not drawn),58.5*,-1.0,77.8*,-1.2,75.1*,-7.6,68.3*
CCOc1ccc(C(=O)NCC(=O)OCc2c(F)cccc2Cl)cc1,6.8,-5.7,6.5,-0.4,-0.1,-0.7,.
CCN(c1ccccc1)S(=O)(=O)c1ccc(NC(=O)c2nc(S(C)(=O)=O)ncc2Cl)cc1,20.3,2.1,96.4*,9.4,81.3*,9.4,68.3*
CCOc1cc(CNCCO)cc(Br)c1OCc1ccccc1Cl,-17.2,-5.0,11.8,-4.2,-10.4,-0.1,.
C[N+](C)(C)CCC(=O)N1C/C(=C/c2ccccc2)C(=O)/C(=C\c2ccccc2)C1,.,-8.7,12.8,-3.2,8.5,.,.
Cc1nnc(Sc2cc(NCCCO)c([N+](=O)[O-])c3nonc23)s1,.,2.2,92.2*,0.7,66.8*,.,99.8*
Cn1cc(CNC(=O)C2CCCCC2)cn1,-17.7,-1.2,1.5,-0.4,43.0*,-5.6,6.9
COc1ccc(N=Nc2nc(-c3ccccc3)c(-c3ccccc3)[nH]2)cc1,-10.2,25.2,41.7,-0.4,27.6,-0.4,.
Cc1ccc(NC(=O)c2nc(S(=O)(=O)Cc3ccccc3)ncc2Cl)cc1,18.0,0.1,80.0*,0.0,59.3*,0.4,56.7*
CCOc1cc(/C=C2\N=C(SC)SC2=O)cc([N+](=O)[O-])c1OC(C)=O,23.3,9.9,32.2,-1.2,41.8*,-5.1,40.3*
COc1cc(/C=C(\C#N)c2nc3ccccc3o2)ccc1O,32.1,-23.8,55.3*,-0.5,49.1*,-7.6,43.0*
CCOc1ccc(C(=O)N/N=C/c2cccc3cccnc23)cc1,24.9,1.3,.,2.9,56.4*,-2.6,64.4*
Cc1cc(C(=O)CCC(=O)Nc2cccc(F)c2)c(C)s1,.,-3.8,.,1.5,-2.5,.,.
CC(C)(C)C(=O)CSc1ccc(S(=O)(=O)N2CCN(Cc3ccccc3)CC2)cn1,6.7,-10.7,20.9,0.6,10.3,-3.5,.
O=C1C(=C(c2ccccc2)N2CCOCC2)Cc2ccccc21,.,-5.6,.,-4.5,69.8*,.,78.0*
Cc1cccc(CS(=O)(=O)c2ncc(Cl)c(C(=O)NCc3ccccc3)n2)c1,16.2,0.7,47.8,-0.4,56.8*,-3.3,63.5*
CC(/C=C1\SC(=S)N(NC(=O)c2ccncc2)C1=O)=C\c1ccccc1,3.4,9.3,7.1,0.1,3.3,0.8,.
COc1ccc(C(=O)N2CC3(CC(c4ccc(Cl)cc4)=NO3)C[C@H]2C(=O)NCC(N)=O)cc1 (stereo partly drawn),2.1,-1.7,-3.4,0.8,2.1,-0.8,.
CCn1c(NC)cc(=O)n(C)c1=O,-4.8,0.9,1.8,-1.5,-4.4,2.9,.
COc1ccc(OC)c(/C=C/c2ccc3cccc(O)c3n2)c1,37.7,-5.6,.,0.0,48.4*,-7.1,59.1*
CCn1nc([N+](=O)[O-])c2c(-c3nc4ccccc4o3)c(N)n(CCCOC)c2c1=O,-3.8,-0.2,3.1,-0.1,-3.3,2.6,.
C/C(=N\NC(=O)c1nnn(-c2nonc2N)c1CN1CCc2ccccc21)c1ccccc1O,-0.2,1.2,-0.6,-0.2,-1.3,-3.5,.
CCC(=O)OCCNc1cc(Sc2nc3ccccc3[nH]2)c2nonc2c1[N+](=O)[O-],.,-0.4,117.0*,-2.5,101.6*,.,106.3*
SMILES,APJ antag,DAGLB inh,CCR6 antagonist,iPSC survival up,CXCR6 block,APJ ag,CXCR6 antag conf
NC(=S)N/N=C/c1ccc(C(F)(F)F)cc1,1.6,-0.1,-5.7,-2.0,2.1,1.8,.
Cc1ccccc1C(=O)NCCCNC(=O)c1ccccc1C,0.1,.,-1.5,-0.5,1.1,2.7,.
C[C@@H](NC(=O)c1[nH]cnc1C(=O)Nc1ccccc1F)c1ccccc1,.,-0.4,.,4.9,42.3*,.,26.3
O=C(NC(=S)N1CCN(c2ccc(C(F)(F)F)cc2[N+](=O)[O-])CC1)c1cccs1,22.1,4.4,.,-3.8,52.4*,0.4,56.2*
COc1cc2c(cc1OC)CN(C(=O)CSc1nc(N)c(C#N)cc1C#N)CC2,5.6,-1.4,-15.6,0.2,45.7*,-3.4,4.3
Cc1ccccc1CS(=O)(=O)c1ncc(Cl)c(C(=O)Nc2ccc(F)cc2)n1,-0.2,2.2,.,3.1,57.6*,0.4,58.2*
Cn1cnc([N+](=O)[O-])c1S(=O)(=O)c1cccc(Cl)c1,36.2,-5.7,59.4*,-3.3,49.3*,-2.9,65.5*
N=C1SCC(=O)N1c1ncc(Cc2ccc(F)cc2)s1,4.4,6.2,.,0.4,50.8*,-5.0,67.8*
CC(=O)Nc1ccc(-c2ccnc3c2CC(C(=O)Nc2cccnc2)O3)cc1 (stereo not drawn),.,.,.,-1.0,-1.7,.,.
CC1CCC(NC(=O)CN2CCN(S(=O)(=O)c3ccc(Br)s3)CC2)CC1 (stereo not drawn),.,-7.0,.,-0.7,2.9,.,.
c1ccc(-c2nnc3nc(N4CCCCC4)nc(N4CCCCC4)n23)cc1,.,-3.5,22.2,1.4,6.5,.,.
Nc1nc(N)c2c(ccc3c2ccn3Cc2cccc([N+](=O)[O-])c2)n1,.,.,.,-2.2,61.9*,.,68.3*
Cc1ccc(-n2[nH]c(C)c(/C=N/c3ccccn3)c2=O)cc1,11.5,-3.1,5.9,-1.5,1.5,2.1,.
O=C(CN1CCN(c2nc(-c3ccccc3)cs2)CC1)NNC(=O)c1ccc(Br)cc1,-19.6,-0.8,10.6,2.3,-10.1,-3.3,.
C/C(=N\NC(=O)C(c1ccccc1)c1ccccc1)c1ccccn1,74.9*,-1.2,105.3*,-1.7,86.5*,-14.0,107.7*
COc1cc(C=C2C(=O)c3ccccc3C2=O)cc(OC)c1OC,16.7,7.1,7.3,0.4,19.6,-1.8,.
FC(F)Sc1ccc(NC(=S)NC2CCCCC2)cc1,-4.8,-3.9,-11.2,-1.2,56.6*,1.8,4.0
